Published values gathered from unrelated publications.
Compare with care: the assays were run in different laboratories.
DRD3: D(3) dopamine receptor (DRD3, Homo sapiens, UniProt P35462)
CA12: Carbonic anhydrase 12 (CA12, Homo sapiens, UniProt O43570)
PPARG: Peroxisome proliferator-activated receptor gamma (PPARG, Homo sapiens, UniProt P37231)
SLC6A3: Sodium-dependent dopamine transporter (SLC6A3, Homo sapiens, UniProt Q01959)
CASP3: Caspase-3 (CASP3, Homo sapiens, UniProt P42574)

Structure (SMILES)	target	observed	action	technique	notes	Ki
CN(CCCCNC(=O)c1cc2ccccc2[nH]1)[C@@H]1Cc2cccc3[nH]c(=O)n(c23)C1	DRD3	ligand displacement	–	radioligand	cell membranes	82.7 nM
NS(=O)(=O)c1ccc(-n2nccc2-c2ccc(N3CCCCC3)cc2)cc1	CA12	enzyme activity	inhibitor	stopped-flow	–	298 nM
CC1Cc2ccccc2N1C(=O)NCCCCN(C)[C@@H]1Cc2cccc3[nH]c(=O)n(c23)C1 (mixture of isomers)	DRD3	ligand displacement	–	radioligand	cell membranes	139 nM
CN(CCOc1ccc(CC2SC(=O)N(CC(=O)OC(C)(C)C)C2=O)cc1)c1ccccn1 (stereo not shown)	PPARG	ligand displacement	–	TR-FRET	–	103 nM
CC(=O)N[C@@H](CCCCNC(=O)CSCCNC(=O)CCNC(=O)[C@H](O)C(C)(C)COP(=O)(O)OP(=O)(O)OC[C@H]1O[C@@H](n2cnc3c(N)ncnc32)[C@H](O)[C@@H]1OP(=O)(O)O)C(N)=O	Histone acetyltransferase type B catalytic subunit (Homo sapiens, UniProt O14929)	enzyme activity	inhibitor	radiometric	–	74800 nM
CN(CC[C@@H]1C[C@H]1CNC(=O)c1cc2ccccc2[nH]1)[C@@H]1Cc2cccc3[nH]c(=O)n(c23)C1	DRD3	ligand displacement	–	radioligand	cell membranes	398 nM
O=C(O[C@@H]1Cc2c(O)cc(O[C@H]3O[C@H](CO)[C@@H](O)[C@H](O)[C@H]3O)cc2O[C@@H]1c1cc(O)c(O)c(O)c1)c1cc(O)c(O)c(O)c1	Maltase-glucoamylase (Homo sapiens, UniProt O43451)	enzyme activity	inhibitor	–	–	7880 nM
CNc1nc2cc(OCCCCN3CCC(c4cccc(Cl)c4Cl)CC3)ccc2s1	SLC6A3	ligand displacement	–	radioligand	–	2100 nM
CCCN(CCCCNC(=O)c1cc2ccccc2[nH]1)[C@H]1CNc2ccccc2C1	DRD3	ligand displacement	–	radioligand	cell membranes	1.34 nM
CC(C)c1nc2cc(OCCCCN3CCN(c4cccc5c4OCCO5)CC3)ccc2s1	SLC6A3	ligand displacement	–	radioligand	–	2500 nM
O=c1c(O)c(-c2cc(O)c(O)c(O)c2)oc2cc(O)cc(O)c12	CASP3	enzyme activity	inhibitor	fluorescence	–	68700 nM
c1ccc(CCC2=NCCN2CCc2ccccc2)cc1	DRD3	ligand displacement	–	radioligand	–	> 10000 nM
O=C1CSC(=S)N1NC(=S)SSC(=S)NN1C(=O)CSC1=S	Tyrosine-protein phosphatase non-receptor type 22 (PTPN22, Homo sapiens, UniProt Q9Y2R2)	enzyme activity	inhibitor	fluorescence	–	1100 nM
CC1(C)C=Cc2c(cc3oc(-c4ccccc4)c(O)c(=O)c3c2O)O1	PPARG	cell-free assay	–	TR-FRET	–	3200 nM
COc1ccc2c(c1)C(=O)N(CCCN1CCN(c3ccccc3OC)CC1)C2	DRD3	ligand displacement	–	radioligand	–	389 nM
O=c1cc(-c2ccc(O)c(O)c2)oc2cc(O)cc(O)c12	CASP3	enzyme activity	inhibitor	fluorescence	–	181000 nM
CSC[C@H](NC(=O)C1=NO[C@@H]2OCC[C@H]12)C(=O)N[C@@H](CC(C)C)[C@@H](O)C[C@@H](C)C(=O)N[C@H](C(=O)NCC(C)C)C(C)C	Beta-secretase 2 (BACE2, Homo sapiens, UniProt Q9Y5Z0)	enzyme activity	inhibitor	–	–	46 nM
O=C(/C=C(/Nc1ccccc1)C(=O)c1ccccc1)c1ccccc1	DNA repair nuclease/redox regulator APEX1 (APEX1, Homo sapiens, UniProt P27695)	enzyme activity	inhibitor	–	–	37000 nM
NS(=O)(=O)c1ccc(-n2nccc2-c2ccc(N3CCOCC3)cc2)cc1	CA12	enzyme activity	inhibitor	stopped-flow	–	344 nM
